Reference: ChEMBL document CHEMBL1649179, “Pharmacokinetics of LB80331 and LB80317 following oral administration of LB80380, a new antiviral agent for chronic hepatitis B (CHB), in healthy adult subjects, CHB patients, and mice” (Antimicrob Agents Chemother, 2009)

Tests used:
Homo sapiens [1] = experiment: Cmax in high fat diet fed healthy human assessed as (1-((2-amino-9H-purin-9-yl)methyl)cyclopropoxy)me at 60 mg, po administered as single dose by LC-MS analysis; assay type: ADME, organism-based; set-up: dose 60 mg, route oral; conditions: in vivo
In short: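 Healthy subjects given a single oral dose after an overnight fast or after a high-fat breakfast. Plasma LB80331 measured by validated LC-MS/MS (LLOQ 5 ng/ml) after protein precipitation. Cmax by noncompartmental analysis.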

Homo sapiens [2] = experiment: AUC (0 to infinity) in chronic hepatitis B virus infected patient assessed as (1-((2-amino-9H-purin-9-yl)methyl)cyclopropoxy)me at 120 mg, po administered as single dose by LC-MS analysis; assay type: ADME, organism-based, Plasma; set-up: dose 120 mg, time infinity, route oral; conditions: in vivo
In short: (§1)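 CHB patients (HBsAg/HBeAg positive), six per dose cohort, given a first oral dose on day 1. Plasma sampled at baseline. Analysis by validated LC-MS/MS after protein precipitation with a stable-isotope internal standard; LLOQ 5 ng/ml for LB80331. Noncompartmental analysis gives Cmax and AUC0-∞.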

Homo sapiens [3] = experiment: Cmax in chronic hepatitis B virus infected patient assessed as (1-((2-amino-9H-purin-9-yl)methyl)cyclopropoxy)me at 60 mg, po qd for 4 weeks by LC-MS analysis; assay type: ADME, organism-based; set-up: dose 60 mg, route oral; conditions: in vivo, 672 h
In short: (§2)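 CHB patients, oral once daily for 4 weeks. Plasma sampled at steady state (weeks 2–4), predose and at 0.5, 1, 2, 3, 4, 6, 8 and 24 h postdose. LB80331 measured by validated LC-MS/MS (LLOQ 5 ng/ml) after protein precipitation with a stable-isotope internal standard. Cmax by noncompartmental analysis.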

Liver [4] = experiment: AUC (0 to infinity) in CD-1 mouse liver assessed as di- and triphosphates of (1-((2-amino-9H-purin-9-yl)methyl)cyclopropoxy)me at 30 mg/kg, po administered as single dose by LC-MS analysis; assay type: ADME, organism-based; set-up: time infinity, dose 30 mg/kg, route oral; conditions: in vivo
In short: (§3)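 Male CD-1 mice given a single oral dose in 100% PEG 400. Samples extracted with perchloric acid and neutralized with ammonium bicarbonate. One aliquot assayed for the free analyte; the other treated with calf intestinal phosphatase to give the total including di-/triphosphates. Analysis by LC-MS/MS.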

Homo sapiens [5] = experiment: Tmax in chronic hepatitis B virus infected patient assessed as (1-((2-amino-9H-purin-9-yl)methyl)cyclopropoxy)me at 60 mg, po administered as single dose by LC-MS analysis; assay type: ADME, organism-based; conditions: in vivo
In short: (§4)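 Daily oral LB80380 was given to CHB patients over 4 weeks. Blood was drawn on day 1 and at steady state (weeks 2–4), predose and 0.5–24 h postdose. Plasma LB80331 (LLOQ 5 ng/ml) and LB80317 (LLOQ 10 ng/ml) were measured by LC-MS/MS after protein-precipitation extraction. Tmax was taken by noncompartmental analysis.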

Liver [6] = experiment: Half life in CD-1 mouse liver assessed as di- and triphosphates of (1-((2-amino-9H-purin-9-yl)methyl)cyclopropoxy)me at 30 mg/kg, po administered as single dose by LC-MS analysis; assay type: ADME, organism-based; set-up: dose 30 mg/kg, route oral; conditions: in vivo; in short: as §3
Plasma [7] = experiment: AUC (0 to infinity) in CD-1 mouse plasma assessed as (1-((2-amino-9H-purin-9-yl)methyl)cyclopropoxy)me at 30 mg/kg, po administered as single dose by LC-MS analysis; assay type: ADME, organism-based; set-up: time infinity, dose 30 mg/kg, route oral; conditions: in vivo; in short: as §3
Homo sapiens [8] = experiment: Oral clearance in chronic hepatitis B virus infected patient assessed as (1-((2-amino-9H-purin-9-yl)methyl)cyclopropoxy)me at 30 mg, po administered as single dose by LC-MS analysis; assay type: ADME, organism-based; conditions: in vivo
In short: (§5)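 Oral LB80380 was given once daily for 4 weeks to CHB patients. Plasma LB80331 was quantified by validated LC-MS/MS after protein precipitation, with stable-isotope internal standard, at baseline and steady state (weeks 2–4), 0–24 h postdose. Noncompartmental CL/F was calculated as dose (adjusted for LB80380/LB80331 molecular weights) divided by AUC (AUC0-∞ single dose; AUC0-24 steady state).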

Plasma [9] = experiment: AUC (0 to 36 hrs) in CD-1 mouse plasma assessed as (1-((2-amino-9H-purin-9-yl)methyl)cyclopropoxy)me at 30 mg/kg, po administered as single dose by LC-MS analysis; assay type: ADME, organism-based; set-up: time < 36 hr, dose 30 mg/kg, route oral; conditions: in vivo; in short: as §3
Homo sapiens [10] = experiment: Half life in chronic hepatitis B virus infected patient assessed as (1-((2-amino-9H-purin-9-yl)methyl)cyclopropoxy)me at 60 mg, po qd for 4 weeks by LC-MS analysis; assay type: ADME, organism-based; conditions: in vivo, 672 h
In short: (§6)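 CHB patients given LB80380 orally once daily for 4 weeks. Plasma was sampled on day 1 and at steady state (weeks 2–4), predose and 0.5, 1, 2, 3, 4, 6, 8 and 24 h postdose. LB80331 was measured by validated LC-MS/MS (LLOQ 5 ng/ml). Terminal-phase apparent t1/2 came from noncompartmental analysis and was flagged if extrapolated AUC exceeded 20% of AUC0-24.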

Homo sapiens [11] = experiment: Half life in chronic hepatitis B virus infected patient assessed as (1-((2-amino-9H-purin-9-yl)methyl)cyclopropoxy)me at 240 mg, po administered as single dose by LC-MS analysis; assay type: ADME, organism-based; conditions: in vivo; in short: as §6
Liver [12] = experiment: Cmax in CD-1 mouse liver assessed as (1-((2-amino-9H-purin-9-yl)methyl)cyclopropoxy)me at 30 mg/kg, po administered as single dose by LC-MS analysis; assay type: ADME, organism-based; set-up: dose 30 mg/kg, route oral; conditions: in vivo; in short: as §3
Homo sapiens [13] = experiment: Half life in chronic hepatitis B virus infected patient assessed as (1-((2-amino-9H-purin-9-yl)methyl)cyclopropoxy)me at 60 mg, po administered as single dose by LC-MS analysis; assay type: ADME, organism-based; conditions: in vivo; in short: as §6
Homo sapiens [14] = experiment: Cmax in chronic hepatitis B virus infected patient assessed as (1-((2-amino-9H-purin-9-yl)methyl)cyclopropoxy)me at 60 mg, po administered as single dose by LC-MS analysis; assay type: ADME, organism-based; set-up: dose 60 mg, route oral; conditions: in vivo; in short: as §1
Homo sapiens [15] = experiment: Tmax in chronic hepatitis B virus infected patient assessed as (1-((2-amino-9H-purin-9-yl)methyl)cyclopropoxy)me at 30 mg, po qd for 4 weeks by LC-MS analysis; assay type: ADME, organism-based; conditions: in vivo, 672 h; in short: as §4
Homo sapiens [16] = experiment: Tmax in chronic hepatitis B virus infected patient assessed as (1-((2-amino-9H-purin-9-yl)methyl)cyclopropoxy)me at 120 mg, po administered as single dose by LC-MS analysis; assay type: ADME, organism-based; conditions: in vivo; in short: as §4
Liver [17] = experiment: AUC (0 to infinity) in CD-1 mouse liver assessed as (1-((2-amino-9H-purin-9-yl)methyl)cyclopropoxy)me at 30 mg/kg, po administered as single dose by LC-MS analysis; assay type: ADME, organism-based; set-up: time infinity, dose 30 mg/kg, route oral; conditions: in vivo; in short: as §3
Homo sapiens [18] = experiment: Cmax in chronic hepatitis B virus infected patient assessed as (1-((2-amino-9H-purin-9-yl)methyl)cyclopropoxy)me at 120 mg, po qd for 4 weeks by LC-MS analysis; assay type: ADME, organism-based; set-up: dose 120 mg, route oral; conditions: in vivo, 672 h; in short: as §2
Homo sapiens [19] = experiment: Tmax in chronic hepatitis B virus infected patient assessed as (1-((2-amino-9H-purin-9-yl)methyl)cyclopropoxy)me at 240 mg, po administered as single dose by LC-MS analysis; assay type: ADME, organism-based; conditions: in vivo; in short: as §4
Plasma [20] = experiment: Cmax in CD-1 mouse plasma assessed as (1-((2-amino-9H-purin-9-yl)methyl)cyclopropoxy)me at 30 mg/kg, po administered as single dose by LC-MS analysis; assay type: ADME, organism-based; set-up: dose 30 mg/kg, route oral; conditions: in vivo; in short: as §3
Homo sapiens [21] = experiment: Tmax in chronic hepatitis B virus infected patient assessed as (1-((2-amino-9H-purin-9-yl)methyl)cyclopropoxy)me at 60 mg, po qd for 4 weeks by LC-MS analysis; assay type: ADME, organism-based; conditions: in vivo, 672 h; in short: as §4
Homo sapiens [22] = experiment: Oral clearance in chronic hepatitis B virus infected patient assessed as (1-((2-amino-9H-purin-9-yl)methyl)cyclopropoxy)me at 60 mg, po administered as single dose by LC-MS analysis; assay type: ADME, organism-based; conditions: in vivo; in short: as §5

Cmax (Homo sapiens [1]): 246 ng/mL
AUC (Homo sapiens [2]): 4374 ng·h/mL
Cmax (Homo sapiens [3]): 362 ng/mL
AUC (Liver [4]): 64 µM·h
Tmax (Homo sapiens [5]): 2 h
t1/2 (Liver [6]): 3.2 h
AUC (Plasma [7]): 17 µM·h
CL/F (Homo sapiens [8]): 288 mL/min
AUC (Plasma [9]): 17 µM·h
t1/2 (Homo sapiens [10]): 3 h
t1/2 (Homo sapiens [11]): 3 h
Cmax (Liver [12]): 44 µM
t1/2 (Homo sapiens [13]): 3 h
Cmax (Homo sapiens [14]): 397 ng/mL
Tmax (Homo sapiens [15]): 2 h
Tmax (Homo sapiens [16]): 2 h
AUC (Liver [17]): 102 µM·h
Cmax (Homo sapiens [18]): 696 ng/mL
Tmax (Homo sapiens [19]): 2 h
Cmax (Plasma [20]): 6 µM
Tmax (Homo sapiens [21]): 2 h
CL/F (Homo sapiens [22]): 244 mL/min
SMILES: Nc1ncc2ncn(CC3(OCP(=O)(O)O)CC3)c2n1 [BESIFOVIR]
